{"data": "Experimental data gathered from unrelated publications", "target": "Fibroblast growth factor receptor 2 (FGFR2, Homo sapiens, UniProt P21802)", "note": "Protocols differ between the studies behind these lines."}
{"SMILES": "C[C@@H]1CN(c2ccc3ncc(-c4ccc5[nH]nc(C6CC6)c5c4)n3n2)C[C@H](C)O1", "assay": "binding, competition with immobilised ligand", "conditions": "50 nM", "remaining binding [%]": 100}
{"SMILES": "CN(C)c1ncc(F)c(-c2cnn3ncccc23)n1", "assay": "binding", "conditions": "1 µM", "remaining binding [%]": 100}
{"SMILES": "CCCOc1ccc([C@@H]2[C@@H](C(=O)O)[C@H](c3ccc4c(c3)OCO4)CN2CC(=O)Nc2c(CC)cccc2CC)cc1", "assay": "cell-free assay, competition with immobilised ligand", "conditions": "1 µM", "remaining binding [%]": 100}
{"SMILES": "O=C(NCC1CCOCC1)c1n[nH]cc1NC(=O)c1c(F)cccc1F", "assay": "binding, competition with immobilised ligand", "conditions": "1 µM", "remaining binding [%]": 100}
{"SMILES": "CCN1CCN(Cc2ccc(C(=O)Nc3ccc(C)c(Oc4ccc5c(c4)CC(=O)N5)c3)cc2C(F)(F)F)CC1", "assay": "binding, competition with immobilised ligand", "conditions": "1 µM", "remaining binding [%]": 83}
{"SMILES": "COc1ccc2cc(OCC3(C(=O)O)CN(C(=O)c4ccc(F)cc4)C3)ccc2c1", "assay": "cell-free assay, competition with immobilised ligand", "conditions": "1 µM", "remaining binding [%]": 100}
{"SMILES": "O=C(NCCCN1CCOCC1)c1ccc(Nc2nccc(-c3cc4ccccc4s3)n2)cc1", "assay": "binding, competition with immobilised ligand", "conditions": "1 µM", "remaining binding [%]": 84}
{"SMILES": "C[C@H](c1ccc(F)cc1)N(Cc1cccc(C(=O)O)c1)C(=O)c1cnc2ccccc2c1", "assay": "cell-free assay, competition with immobilised ligand", "conditions": "1 µM", "remaining binding [%]": 74}
{"SMILES": "N#Cc1ccccc1CSc1nnc2c(n1)[nH]c1ccccc12", "assay": "binding, competition with immobilised ligand", "conditions": "10 µM", "remaining binding [%]": 91}
{"SMILES": "C[C@H]1CCN(c2nccc(-c3cnn4ncccc34)n2)C1", "assay": "binding", "conditions": "1 µM", "remaining binding [%]": 100}
{"SMILES": "Cc1nccc(COC(=O)N2C[C@@H]3[C@@H](CNC(=O)c4ccc5[nH]nnc5c4)[C@@H]3C2)n1", "assay": "cell-free assay, competition with immobilised ligand", "conditions": "1 µM", "remaining binding [%]": 78}
{"SMILES": "CN(CCCC(F)(F)F)c1nccc(-c2cnn3ncccc23)n1", "assay": "binding", "conditions": "1 µM", "remaining binding [%]": 89}
{"SMILES": "O=C(c1ccc(Nc2ncc(Cl)c(-c3ccc(Cl)s3)n2)cc1)N1CCC(N2CCCC2)CC1", "assay": "binding, competition with immobilised ligand", "conditions": "1 µM", "remaining binding [%]": 4.4}
{"SMILES": "CN(c1nccc(-c2cnn3ncccc23)n1)C1CC1", "assay": "binding", "conditions": "1 µM", "remaining binding [%]": 100}
{"SMILES": "O=C(O)[C@H]1[C@H](Cn2nnc3ccccc3c2=O)CC[C@@H]1C(=O)c1ccc(OCCC2CCOCC2)cc1", "assay": "cell-free assay, competition with immobilised ligand", "conditions": "1 µM", "remaining binding [%]": 100}
{"SMILES": "CN(C)c1nccc(-c2cnc3ncccn23)n1", "assay": "binding", "conditions": "1 µM", "remaining binding [%]": 100}
{"SMILES": "COc1cnc(Nc2cccc(S(N)(=O)=O)c2)nc1N1CCN(c2ccccc2)CC1", "assay": "binding, competition with immobilised ligand", "conditions": "1 µM", "remaining binding [%]": 90}
